In ChEMBL document CHEMBL5236601, “Development and Utility of a PAK1-Selective Degrader” (J Med Chem, 2022) one finds Activity and EC50 data, which are given here for two compounds.

What all share (format): functional, cell-based
The subject of one assay is OMM-1. As to the kind of experiment: (§1) Antiproliferative activity against human OMM-1 cells assessed as cell viability measured after 72 hrs incubation by MTT assay. In outline:
(§2)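 Seeded at 2 x 10^3 cells/well overnight, then exposed to a range of concentrations for 72 hours (the figure legend states 96 hr). Cell viability read by MTT, with medium alone as blank. Triplicate wells, at least three independent experiments. IC50/EC50 from curve fitting, reported as means ± SD (n=3).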
For orientation: Tetrazolium dyes change colour on reduction, which living cells bring about.

In assay [1] the test system is MCF7. Nature of the assay: Antiproliferative activity against human MCF7 cells assessed as cell viability measured after 72 hrs incubation by MTT assay. In outline:
as §2

In another assay the test system is HEY A8. As to the kind of experiment: (§3) Antiproliferative activity against human HeyA8 cells assessed as cell viability measured after 72 hrs incubation by MTT assay. In outline:
as §2

For the next assay, the system named is OVCAR-3. As to the kind of experiment: Antiproliferative activity against human OVCAR-3 cells assessed as cell viability measured after 72 hrs incubation by MTT assay. In outline:
as §2

The test system of assay [2] is MCF7. Nature of the assay: Antiproliferative activity against human MCF7 cells assessed as effect on doxycycline-induced PAK1-specific shRNA mediated reduction in PAK1 expression by measuring reduction in cell index after 114 hrs.
Assay [3] is described as follows: as §1. Conditions: OMM-1, 72 h. In outline:
as §2

Assay [4] can be described thus: as §3. Conditions: HEY A8, 72 h. In outline:
as §2

Each structure is given as a SMILES string. Active and inactive are the calls of the source. The calls are words filed in the database; no cut-off is given here.

In the case of `Nc1cccc2c1CN(C1CCC(=O)NC1=O)C2=O` (centres undefined), the result with OMM-1, in the assay with MCF7 [1], in the assay on HEY A8 and in the assay with OVCAR-3 was inactive.
In general, EC50 refers to the concentration that produces a half-maximal response. For the compound `CC(C)NC(=O)N1CC[C@@H](NC2=Nc3cc(F)ccc3N(CC(F)F)c3ccc(Cl)cc32)C1`, the result in the assay with MCF7 [2] was Active. Further, the EC50 in assay [3] was 12 µM; in the assay on MCF7 [1] (MCF7, 72 h) it was 11.8 µM; in assay [4] it was 33.6 µM; in the assay with OVCAR-3 (OVCAR-3, 72 h), 8.9 µM.
